Data as given in ChEMBL document CHEMBL5385868, “Bifunctional carbazole derivatives for simultaneous therapy and fluorescence imaging in prion disease murine cell models” (Eur J Med Chem, 2023).
Active and inactive are the calls of the source. The rule behind the calls is not given here.

Key:
[1] = Cytotoxicity against RML infected mouse ScGT1 cells assessed as reduction in cell viability at 0.1 uM measured after 5 days by MTT assay relative to control; assay type: toxicity, cell-based; settings: scgt1, 120 h, time 5 day
Outline: (§1)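 MTT viability in RML-infected ScGT1 cells after 5 days exposure to 0.1, 1 or 10 µM compound, vehicle control. MTT 5 mg/mL in PBS for 3 h at 37 °C, 5% CO2; dissolved in DMSO/2-propanol (1:1), 30 min at room temperature, then plate read; triplicate.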

[2] = Anti-prion activity against RML infected mouse ScGT1 cell lysate assessed as PrPSc residual level at 10 uM measured after 5 days by Western blot analysis relative to control; assay type: functional; settings: time 5 day
Outline: (§2)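 RML-infected ScGT1 cells, confluent, split 1:10 and seeded in triplicate; compound (DMSO stock diluted in water) added to medium two days after seeding at 0.1, 1 or 10 µM, vehicle control; 5 days treatment. Lysates (1 mg/mL) digested with 20 µg/mL PK, 1 h, 37 °C, stopped with PMSF, ultracentrifuged; pellets blotted with anti-PrP Fab D18. PrPSc remaining expressed relative to untreated lysates.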

[3] = Anti-prion activity against RML infected mouse ScGT1 cell lysate assessed as PrPSc residual level at 1 uM measured after 5 days by Western blot analysis relative to control; assay type: functional; settings: time 5 day; outline: as §2
[4] = Cytotoxicity against RML infected mouse ScGT1 cells assessed as reduction in cell viability at 10 uM measured after 5 days by MTT assay relative to control; assay type: toxicity, cell-based; settings: scgt1, 120 h, time 5 day; outline: as §1
[5] = Cytotoxicity against RML infected mouse ScGT1 cells assessed as reduction in cell viability at 1 uM measured after 5 days by MTT assay relative to control; assay type: toxicity, cell-based; settings: scgt1, 120 h, time 5 day; outline: as §1
[6] = Anti-prion activity against RML infected mouse ScGT1 cell lysate assessed as PrPSc residual level at 0.1 uM measured after 5 days by Western blot analysis relative to control; assay type: functional; settings: time 5 day; outline: as §2
[7] = (§3) Anti-prion activity against RML infected mouse ScGT1 cells assessed as inhibition of PrPSc formation measured after 5 days by Western blot analysis; assay type: functional; settings: dose 0.1-10 µM; time 5 day; outline: as §2
[8] = system: GT1; test: Anti-prion activity against mouse GT1 cells assessed as reduction in PrPSc level at 0.1 to 10 uM measured after 5 days by Western blot analysis; assay type: functional, cell-based; settings: dose 0.1-10 µM, time 5.0 day
[9] = Anti-prion activity against RML infected mouse ScGT1 cell assessed as PrPSc clearance level measured after 5 days by Western blot analysis; assay type: functional, cell-based; settings: ScGT1, 120 h; outline: as §2
[10] = Anti-prion activity against 22L prion infected mouse ScGT1 cells assessed as reduction in PrPSc level measured after 5 days by Western blot analysis; assay type: functional, cell-based; settings: ScGT1, 120 h
Outline: (§4)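 22L-infected ScGT1 or ScN2a cells given compound in medium (vehicle ≤0.001% DMSO), triplicate. Lysates digested with 20 µg/mL PK for 1 h at 37 °C, stopped with PMSF, ultracentrifuged; PK-resistant PrP detected by Western blot with anti-PrP Fab D18 and HRP-conjugated secondary, ECL read-out.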

[11] = molecular target: Major prion protein (Mus musculus) (UniProt P04925); test: Inhibition of full length recombinant mouse PrP (89 to 231 residues) expressed in Escherichia coli BL21 (DE3) cells to PrPSc conversion assessed as vCJD prion amplification at 10 uM
Sequence of Major prion protein (Mus musculus) (P04925 whole entry, the tested form may be a part): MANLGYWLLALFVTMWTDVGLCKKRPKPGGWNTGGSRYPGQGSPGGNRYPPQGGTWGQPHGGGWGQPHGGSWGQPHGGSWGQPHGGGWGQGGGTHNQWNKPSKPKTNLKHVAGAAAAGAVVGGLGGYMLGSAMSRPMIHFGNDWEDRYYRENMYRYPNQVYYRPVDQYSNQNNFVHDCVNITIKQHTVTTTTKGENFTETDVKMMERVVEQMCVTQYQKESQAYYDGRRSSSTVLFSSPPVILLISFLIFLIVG

[12] = molecular target: Major prion protein (Mus musculus) (UniProt P04925); test: Inhibition of full length recombinant mouse PrP (89 to 231 residues) expressed in Escherichia coli BL21 (DE3) cells to PrPSc conversion assessed as RML amplification at 10 uM in presence of PMCA
[13] = system: N2a; test: Effect on N2a mouse cells assessed appearance of protein clusters measured after 60 mins by fluorescence based confocal microscopy based analysis; assay type: functional, cell-based
Outline: (§5)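 N2a cells on coverslips at semi-confluence for 24 h, fixed in 4% paraformaldehyde, permeabilised with 0.2% Triton X-100, denatured with 6 M GdnHCl for 10 min, blocked with 1% BSA, then stained with 0.025% compound for 60 min. Anti-PrP mAb W226 as counterstain, DAPI for nuclei; confocal imaging with FITC/TRITC filters.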

[14] = system: ScN2a; test: Anti-prion activity against 22L prion infected mouse ScN2a cells assessed as reduction in PrPSc level measured after 5 days by Western blot analysis; assay type: functional, cell-based; settings: 120 h; outline: as §4
[15] = system: N2a; test: Effect on N2a mouse cells assessed appearance of protein aggregates measured after 60 mins by fluorescence based confocal microscopy based analysis; assay type: functional, cell-based; outline: as §5
[16] = molecular target: Major prion protein (Mus musculus) (UniProt P04925); test: Inhibition of full length recombinant mouse PrP (89 to 231 residues) expressed in Escherichia coli BL21 (DE3) cells to PrPSc conversion assessed as lag time for protein aggregation at 20 uM measured after 72 hrs by spectramax fluorescence microplate reader analysis
[17] = molecular target: Major prion protein (Mus musculus) (UniProt P04925); test: Inhibition of full length recombinant mouse PrP (89 to 231 residues) expressed in Escherichia coli BL21 (DE3) cells to PrPSc conversion assessed as vCJD prion amplification at 10 uM in presence of PMCA
Outline: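 vCJD prions serially diluted 10^-5 to 10^-8 into 10% brain homogenate from Tg(MHu2M) mice expressing chimeric human-murine PrP, in conversion buffer with 0.05% digitonin. Substrate supplemented with PBS or 10 µM compound. PMCA: incubation at 37/40 °C with 40 s sonication pulses at 270–280 W.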

[18] = molecular target: Major prion protein (Mus musculus) (UniProt P04925); test: Inhibition of full length recombinant mouse PrP (89 to 231 residues) expressed in Escherichia coli BL21 (DE3) cells to PrPSc conversion assessed as RML amplification at 10 uM
[19] = molecular target: Major prion protein (Mus musculus) (UniProt P04925); test: Inhibition of full length recombinant mouse PrP (89 to 231 residues) expressed in Escherichia coli BL21 (DE3) cells to PrPSc conversion assessed as lag time for protein aggregation at 4 uM measured after 72 hrs by spectramax fluorescence microplate reader analysis
[20] = Anti-prion activity against RML infected mouse ScGT1 cells assessed as reduction in PrPSc level measured after 5 days by Western blot analysis; assay type: functional, cell-based; settings: ScGT1, 120 h; outline: as §2
[21] = molecular target: Major prion protein (Mus musculus) (UniProt P04925); test: Inhibition of full length recombinant mouse PrP (89 to 231 residues) expressed in Escherichia coli BL21 (DE3) cells to PrPSc conversion assessed as lag time for protein aggregation at 40 uM measured after 72 hrs by spectramax fluorescence microplate reader analysis
[22] = system: ScGT1; test: as §3; assay type: functional; settings: dose 0.1-10 µM, time 5.0 day; outline: as §2

O=C(CN1CCCCC1)Nc1ccc2[nH]c3ccc(NC(=O)CN4CCCCC4)cc3c2c1
Cell viability relative to control [1]: 81% | Activity [2]: 44% | Activity [3]: 105% | Activity [4]: 69% | Cell viability (% of control) [5]: 76% | Activity [6]: 109%

O=C(Cn1ccnc1)Nc1ccc2[nH]c3ccc(NC(=O)Cn4ccnc4)cc3c2c1
Cell viability relative to control [1]: 100% | Activity [2]: 74% | Activity [3]: 98% | Activity [4]: 77% | Cell viability (% of control) [5]: 89% | Activity [6]: 120%

CN1CCN(CC(=O)Nc2ccc3[nH]c4ccc(NC(=O)CN5CCN(C)CC5)cc4c3c2)CC1
Cell viability relative to control [1]: 99% | Activity [2]: 28% | Activity [3]: 46% | Activity [4]: 47% | Cell viability (% of control) [5]: 70% | Activity [6]: 85%

O=C(CN1CCOCC1)Nc1ccc2[nH]c3ccc(NC(=O)CN4CCOCC4)cc3c2c1
Cell viability relative to control [1]: 101% | Activity [2]: 59% | Activity [3]: 102% | Activity [4]: 84% | Cell viability (% of control) [5]: 86% | Activity [6]: 96%

O=C(CN1CCCC1)Nc1ccc(Cc2ccc(NC(=O)CN3CCCC3)cc2)cc1
Activity [7]: 7.8 µM | Cell viability relative to control [1]: 85% | Activity [2]: 13% | Activity [3]: 103% | Activity [4]: 50% | Cell viability (% of control) [5]: 69% | Activity [8]: inactive | EC50 [9]: 2.5 µM | Activity [6]: 127%

O=C(CN1CCN(c2ccccc2)CC1)Nc1ccc2[nH]c3ccc(NC(=O)CN4CCN(c5ccccc5)CC4)cc3c2c1
Cell viability relative to control [1]: 71% | Activity [2]: 134% | Activity [3]: 136% | Activity [4]: 63% | Cell viability (% of control) [5]: 73% | Activity [6]: 124%

O=C(CN1CCCC1)Nc1ccc2[nH]c3ccccc3c2c1
Cell viability relative to control [1]: 83% | Activity [2]: 26% | Activity [3]: 75% | Activity [4]: 29% | Cell viability (% of control) [5]: 72% | Activity [6]: 78%

CC(C)N(CC(=O)Nc1ccc2[nH]c3ccc(NC(=O)CN(C(C)C)C(C)C)cc3c2c1)C(C)C
Cell viability relative to control [1]: 92% | Activity [2]: 24% | Activity [3]: 39% | Activity [4]: 61% | Cell viability (% of control) [5]: 75% | Activity [6]: 73%

CN(C)CC(=O)Nc1ccc2[nH]c3ccc(NC(=O)CN(C)C)cc3c2c1
EC50 [10]: 33.5 µM | inhibition [11]: inactive | inhibition [12]: Active | Activity [13]: inactive | Cell viability relative to control [1]: 111% | EC50 [14]: 7.3 µM | Activity [15]: Active | TIME [16]: 5 h | Activity [2]: 17% | Activity [3]: 47% | Activity [4]: 95% | inhibition [17]: inactive | inhibition [18]: inactive | TIME [19]: 21.5 h | Cell viability (% of control) [5]: 99% | EC50 [20]: 1.35 µM | Activity [8]: inactive | TIME [21]: 9.5 h | EC50 [9]: 6.6 µM | Activity [6]: 130%

CCN(CC)CC(=O)Nc1ccc2[nH]c3ccc(NC(=O)CN(CC)CC)cc3c2c1
Cell viability relative to control [1]: 108% | Activity [2]: 31% | Activity [3]: 57% | Activity [4]: 103% | Cell viability (% of control) [5]: 99% | EC50 [20]: 2.25 µM | Activity [8]: inactive | EC50 [9]: 8 µM | Activity [6]: 84%

O=C(CN1CCCC1)Nc1ccc2[nH]c3ccc(NC(=O)CN4CCCC4)cc3c2c1
Activity [7]: 7.4 µM | Activity [22]: Dose-Dependent Effect | Cell viability relative to control [1]: 118% | Activity [2]: 27% | Activity [3]: 103% | Activity [4]: 71% | Cell viability (% of control) [5]: 85% | Activity [6]: 148%
